Each structure is given as a SMILES string.

Data on 14 molecules can be found in PubChem BioAssay AID2609 (Broad Institute, 2010).

This assay has as its system BJeLR fibroblasts viability, Alamar Blue fluorescence, 48 h. Nature of the assay: cytotoxicity toward Ras-transformed BJeLR fibroblasts, dose response, cell-based, alamar blue fluorescence, powder samples (AID 2609). The gist of the method:
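Medium: DMEM/M199 with heat-inactivated FBS; measure: cell viability from alamar blue fluorescence signal; schedule: 48 h compound treatment at 37 °C, ~16 h dye; signal: Alamar blue fluorescence, ex 544/em 590 nm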
Consider `Cc1ccc(C2CC(c3cccs3)=NN2C(=O)CCl)cc1` (centres undefined), for which the EC50 is 2920 nM. For `C=CCOc1ccccc1CN(C(=O)CCl)c1ccc2c(c1)OCO2`, the EC50 is 7650 nM. On to `COc1ccc(CN(CCC(c2ccccc2)c2ccc(OC(C)C)cc2)C(=O)CCl)cc1OC` (centres undefined), for which the EC50 is 890 nM. The value for `COc1ccc(N(C(=O)CCl)C(C(=O)NCCc2ccccc2)c2cccs2)cc1Cl` (centres undefined) was 990 nM; that for `COc1ccc(N(C(=O)CCl)C(C(=O)NCCc2ccccc2)c2cccs2)cc1` (centres undefined) was 1690 nM; that for `COc1ccc(C(C(=O)NC2CCCCC2)N(C(=O)CCl)c2ccc(C)cc2)cc1` (centres undefined) was 8330 nM. The value for `COc1cccc(N(C(=O)CCl)C(C(=O)NCCc2ccccc2)c2cccs2)c1` (centres undefined) was 2350 nM; that for `O=C(CCl)N=c1sccn1Cc1ccccc1Cl` was 4940 nM. Regarding `COc1ccc(C(C(=O)NC2CCCCC2)N(C(=O)CCl)c2cccc(Cl)c2)cc1` (centres undefined), the EC50 is 3190 nM.

With `Nc1nc(CCl)nc(Nc2ccc3ccccc3c2)n1`, the EC50 is 2500 nM. Consider `COC(=O)[C@@H]1Cc2c([nH]c3ccccc23)C(C)(C)N1C(=O)CCl`, for which the EC50 was 4010 nM. As for `CCCCCCCN(C(=O)CCl)c1cccc(C)c1`, the figure is 3440 nM. As for `Cc1ccc(N(C(=O)CCl)C(C(=O)NC2CCCCC2)c2cccnc2)cc1C` (centres undefined), the figure is 1400 nM. In the case of `CCOc1ccc(Nc2nc(N)nc(CCl)n2)cc1`, the EC50 is 2210 nM.
